This note sets out measurements from PubChem BioAssay AID623913 (Johns Hopkins Ion Channel Center, 2012).

As a reminder, the IC50 is the concentration that inhibits the measured activity by half.

SMILES strings stand for the structures. Active and inactive are the calls of the source.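 The calls were made as follows: active = KCNQ2 potassium channel blocked by over 30% at some tested dose, with a dose response curve fitted; inactive = no blocking at any dose, or no fitted curve.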

Potassium voltage-gated channel subfamily KQT member 2 (Rattus norvegicus), sequence (O88943 whole entry, looked up): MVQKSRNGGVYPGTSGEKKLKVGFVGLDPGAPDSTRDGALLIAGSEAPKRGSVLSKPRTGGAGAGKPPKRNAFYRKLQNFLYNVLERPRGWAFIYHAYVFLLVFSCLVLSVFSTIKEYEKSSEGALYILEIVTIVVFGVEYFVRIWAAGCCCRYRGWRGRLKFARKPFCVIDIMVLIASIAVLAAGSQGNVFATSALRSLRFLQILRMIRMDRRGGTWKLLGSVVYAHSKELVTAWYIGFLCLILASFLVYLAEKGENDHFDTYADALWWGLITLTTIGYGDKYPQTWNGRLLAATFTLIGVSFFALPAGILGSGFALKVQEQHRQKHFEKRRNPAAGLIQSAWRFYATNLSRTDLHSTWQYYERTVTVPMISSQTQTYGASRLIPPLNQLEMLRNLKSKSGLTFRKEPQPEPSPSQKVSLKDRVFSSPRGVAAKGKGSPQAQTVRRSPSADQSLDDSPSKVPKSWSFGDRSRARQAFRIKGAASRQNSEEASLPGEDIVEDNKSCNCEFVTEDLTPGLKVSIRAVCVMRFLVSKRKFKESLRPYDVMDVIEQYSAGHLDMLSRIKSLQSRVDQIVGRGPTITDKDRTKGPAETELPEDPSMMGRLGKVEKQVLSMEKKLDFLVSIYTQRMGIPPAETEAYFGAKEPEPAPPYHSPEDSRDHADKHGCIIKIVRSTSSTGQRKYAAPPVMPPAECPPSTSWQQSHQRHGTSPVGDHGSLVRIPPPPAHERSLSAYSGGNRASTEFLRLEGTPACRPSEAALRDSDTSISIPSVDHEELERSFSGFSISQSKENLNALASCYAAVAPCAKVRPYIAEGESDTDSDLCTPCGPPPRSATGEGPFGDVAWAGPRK

In the first assay the target is Potassium voltage-gated channel subfamily KQT member 2 (Rattus norvegicus) (UniProt O88943). As to the kind of experiment: block of rat KCNQ2 potassium current – cell-based, FluxOR thallium flux, concentration-response, set 4, selectivity assay for KCNK9 inhibitor project, SAR follow-up (AID 623913). The following applies: KCNQ2 cells, FluxOR thallium flux fluorescence. In short, it runs like this:
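Material: KCNQ2-expressing CHO cells | Probe or stimulus: K+/Tl+ stimulus buffer (5x stock K2SO4 plus Tl2SO4) | Incubation: FluxOR dye loading 90 min, compound exposure 20 min, both room temperature | Signal: FluxOR thallium flux fluorescence, kinetic read | Benchmarks: XE-991 control | Replicates: at least duplicate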
For the compound `COc1ccc(C(=O)CCSc2nnc(-c3ccco3)n2C(C)C2CC3CCC2C3)cc1OC` (stereo not given), the IC50 is 11.1 µM.

Still in this assay, the particulars now being: KCNQ2 cells, FluxOR thallium flux fluorescence; at 30 µM (top of the series).
Take `COc1cccc(-c2n[nH]c(=S)n2[C@H](C)C2CCCCC2)c1`: the “thallium flux ratio, lower = inhibition” value is “inactive”.

As to `CC(C1CC2CCC1C2)n1c(SCC(=O)N2CCN(C)CC2)nnc1-c1ccco1` (stereo not given), the “thallium flux ratio, lower = inhibition” value is “inactive”.

As to `CC(C1CCN(C)CC1)n1c(-c2ccco2)n[nH]c1=S` (stereo not given), the “thallium flux ratio, lower = inhibition” value is “inactive”.

Take `COc1ccc(CC(=O)NCc2ccccc2-c2ccccc2C(=O)NCc2ccc(F)cc2F)cc1`: the “thallium flux ratio, lower = inhibition” value is “inactive”.

`C[C@H](C1CCCCC1)n1c(-c2ccccc2F)n[nH]c1=S`: the “thallium flux ratio, lower = inhibition” value is “inactive”.

For the compound `C[C@H](C1CCCCC1)n1c(-c2ccsc2)n[nH]c1=S`, the “thallium flux ratio, lower = inhibition” value is “inactive”.

Take `CCCC(=O)C1CCN(c2ncnc3c2CN(C(=O)c2ccc(-c4ccccc4)cc2)CC3)CC1`: the “thallium flux ratio, lower = inhibition” value is “inactive”.

As for `COc1ccc(NC(=O)CSc2nnc(-c3ccco3)n2C(C)C2CC3CCC2C3)cc1OC` (stereo not given), the “thallium flux ratio, lower = inhibition” value was “inactive”.

Regarding `C[C@H]([C@@H]1CC2CC[C@H]1C2)n1c(-c2ccsc2)n[nH]c1=S`, the “thallium flux ratio, lower = inhibition” value was “inactive”.

Consider `C[C@@H]([C@@H]1CC2CC[C@H]1C2)n1c(-c2ccco2)n[nH]c1=S`, for which the “thallium flux ratio, lower = inhibition” value was “inactive”.

`CC(C1CC2CCC1C2)n1c(N)nnc1-c1ccco1` (stereo not given): the “thallium flux ratio, lower = inhibition” value was “inactive”.

In the case of `CC(C1CC2CCC1C2)n1c(SCCc2ccccn2)nnc1-c1ccco1` (stereo not given), the “thallium flux ratio, lower = inhibition” value is “inactive”.

`COc1cccc(-c2n[nH]c(=S)n2[C@H](C)[C@@H]2CC3CC[C@H]2C3)c1`: the “thallium flux ratio, lower = inhibition” value is “inactive”.

In the case of `C[C@@H]([C@@H]1CC2CC[C@H]1C2)n1c(-c2ccsc2)n[nH]c1=S`, the “thallium flux ratio, lower = inhibition” value is “inactive”.

On to `CC(C1CC2CCC1C2)n1c(SCCN2CCOCC2)nnc1-c1ccco1` (stereo not given), for which the “thallium flux ratio, lower = inhibition” value was “inactive”.

In the case of `COc1cccc(CCSc2nnc(-c3ccco3)n2C(C)C2CC3CCC2C3)c1` (stereo not given), the “thallium flux ratio, lower = inhibition” value was “inactive”.

Consider `COc1cccc(-c2nnc(SSc3nnc(-c4cccc(OC)c4)n3C(C)C3CC4CCC3C4)n2C(C)C2CC3CCC2C3)c1` (stereo not given), for which the “thallium flux ratio, lower = inhibition” value is “inactive”.

`CC(C1C[C@H]2CCC1C2)n1c(-c2ccsc2)n[nH]c1=S` (stereo not given in full): the “thallium flux ratio, lower = inhibition” value is “inactive”.

For the compound `C[C@H]([C@@H]1CC2CC[C@H]1C2)n1c(-c2ccco2)n[nH]c1=S`, the “thallium flux ratio, lower = inhibition” value is “inactive”.

Regarding `CC([C@@H]1CC2CC[C@H]1C2)n1c(-c2ccsc2)n[nH]c1=S` (stereo not given in full), the “thallium flux ratio, lower = inhibition” value was “inactive”.

With `C[C@H]([C@@H]1CC2CC[C@H]1C2)n1c(-c2ccccc2F)n[nH]c1=S`, the “thallium flux ratio, lower = inhibition” value was “inactive”.

Turning to `COc1ccc(CSc2nnc(-c3ccco3)n2C(C)C2CC3CCC2C3)cc1OC` (stereo not given), the “thallium flux ratio, lower = inhibition” value is “inactive”.

As for `CC(C1CC2CCC1C2)n1c(SCCc2cccc(O)c2)nnc1-c1ccco1` (stereo not given), the “thallium flux ratio, lower = inhibition” value is “inactive”.

As for `CC(C1CC2CCC1C2)n1c(-c2ccco2)nn(CCc2ccncc2)c1=S` (stereo not given), the “thallium flux ratio, lower = inhibition” value is “inactive”.
